Consider 8 compounds from ChEMBL document CHEMBL5316292 (J Med Chem, 2023).

The target of data set [1] is T1, Bromodomain-containing protein 3 (Homo sapiens, UniProt Q15059). Put plainly: Inhibition of BRD3-BD2 (unknown origin) by fluorescence polarization assay. The essentials: (§1)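 FP competition assay using the fluorescein-labeled PCC conjugate (4 nM) as tracer. Recombinant His-tagged BRD bromodomain (20–400 nM) in 50 mM HEPES pH 7.4, 150 mM NaCl, 0.5 mM TCEP, 0.05% Tween-20. DMSO-matched serial dilutions were added and the plate incubated. Read at ex 485/em 535 nm, with G-factor zeroed on tracer alone. Triplicate data were curve-fitted, error SEM.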
Target sequence in this assay (Q15059 whole entry): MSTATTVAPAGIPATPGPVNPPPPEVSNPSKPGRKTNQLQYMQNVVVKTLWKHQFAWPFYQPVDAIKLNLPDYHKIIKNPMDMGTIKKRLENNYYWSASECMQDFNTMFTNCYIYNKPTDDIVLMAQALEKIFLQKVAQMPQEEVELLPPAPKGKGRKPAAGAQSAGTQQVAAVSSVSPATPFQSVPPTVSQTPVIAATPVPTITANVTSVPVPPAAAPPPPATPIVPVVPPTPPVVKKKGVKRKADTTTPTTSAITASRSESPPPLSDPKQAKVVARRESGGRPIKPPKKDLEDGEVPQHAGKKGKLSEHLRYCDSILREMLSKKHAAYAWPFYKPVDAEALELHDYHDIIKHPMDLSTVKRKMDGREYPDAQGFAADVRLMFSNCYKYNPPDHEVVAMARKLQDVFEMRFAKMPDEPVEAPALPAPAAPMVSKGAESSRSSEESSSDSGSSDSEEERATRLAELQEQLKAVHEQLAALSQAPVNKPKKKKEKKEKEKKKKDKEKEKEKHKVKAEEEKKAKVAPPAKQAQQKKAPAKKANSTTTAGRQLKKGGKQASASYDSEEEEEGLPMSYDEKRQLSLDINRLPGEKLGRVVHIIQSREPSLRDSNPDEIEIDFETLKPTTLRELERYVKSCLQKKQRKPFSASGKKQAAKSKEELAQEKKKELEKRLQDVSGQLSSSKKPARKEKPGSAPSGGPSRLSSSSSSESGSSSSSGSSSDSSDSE
Background: Fluorescence polarisation rises when a labelled molecule tumbles more slowly, as on binding a larger partner.

The test system of a further data set is PC-3. Put plainly: Antiproliferative activity against androgen-insensitive human PC-3 cells assessed as reduction in cell viability measured after 72 hrs by MTS assay. It counts as functional, cell-based. Conditions: PC-3, 72 h. The essentials: (§2)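 MTS viability assay run in triplicate wells. Serial dilutions in DMSO were given, with DMSO as negative control and doxorubicin as positive control, and incubated 72 h. MTS reagent was added for 2 h and absorbance read at 490 nm. % cytotoxicity = (A_medium − A_treatment)/A_medium × 100. EC50 ± SD was taken from dose-response curves of at least three independent experiments.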
Background: Tetrazolium assays rely on reduction of a dye to a coloured formazan, in cell work by metabolically active cells.

In another data set the test system is DU-145. Put plainly: Antiproliferative activity against AR-negative human DU-145 cells assessed as reduction in cell viability measured after 72 hrs by MTS assay. The note with it: DU-145, 72 h.
A short description of data set [2]: Cytotoxicity against HFF cells assessed as reduction in cell viability measured after 72 hrs by MTS assay. It counts as toxicity, cell-based. The note with it: human. Summed up: as §2
For data set [3], the target named is T2, Bromodomain-containing protein 4 (Homo sapiens, UniProt O60885). Put plainly: Inhibition of BRD4-BD1 (unknown origin) by fluorescence polarization assay. Summed up: as §1
Data set [4] can be described thus: Antiproliferative activity against human Androgen-resistant 22Rv1 cells assessed as reduction in cell viability measured after 72 hrs by MTS assay. It counts as functional, cell-based. The note with it: 22Rv1, 72 h. The essentials:
as §2

Data set [5] deals with T2, Bromodomain-containing protein 4. Nature of the data set: Inhibition of BRD4-BD2 (unknown origin) by fluorescence polarization assay. The essentials:
as §1

The subject of another data set is LNCaP. Nature of the data set: Antiproliferative activity against androgen-sensitive human LNCaP cells assessed as reduction in cell viability measured after 72 hrs by MTS assay. It counts as functional, cell-based. Summed up: as §2
Data set [6] deals with T1, Bromodomain-containing protein 3. Put plainly: Inhibition of BRD3-BD1 (unknown origin) by fluorescence polarization assay. The essentials:
as §1
Target sequence in this assay (Q15059 whole entry): as above

Data set [7] concerns the target T2, Bromodomain-containing protein 4. Nature of the data set: Induction of BRD4 degradation in human PC-3 cells incubated for 16 hrs by immunoblotting analysis. Format: cell-based. The essentials:
(§3)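 MDA-MB-231 or PC-3 cells at 50% confluence in DMEM/10% FBS/pen-strep, treated 16 h with doses falling tenfold from 10 µM to 1 nM. RIPA lysates immunoblotted for BRD2, BRD3 and BRD4 with GAPDH as control. DC50 derived from band densitometry. SEM, n = 2.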
Background: Immunoblotting shows a protein as a band on a membrane.

In data set [8] the test system is VCaP. Put plainly: Antiproliferative activity against AR-positive human VCaP cells assessed as reduction in cell viability measured after 72 hrs by MTS assay. It counts as functional, cell-based. The essentials:
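VCaP cells in 96-well plates, compound serially diluted in DMSO and run in triplicate wells for 72 h. MTS reagent added for 2 h, absorbance read at 490 nm. % cytotoxicity = (A_medium − A_treatment)/A_medium × 100. EC50 and SD taken from dose-response curves, at least three independent experiments.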

The target in data set [9] is T1, Bromodomain-containing protein 3. Nature of the data set: Induction of BRD3 degradation in human PC-3 cells incubated for 16 hrs by immunoblotting analysis. It counts as cell-based. Summed up:
as §3
Target sequence in this assay (Q15059 2-726 limits assumed): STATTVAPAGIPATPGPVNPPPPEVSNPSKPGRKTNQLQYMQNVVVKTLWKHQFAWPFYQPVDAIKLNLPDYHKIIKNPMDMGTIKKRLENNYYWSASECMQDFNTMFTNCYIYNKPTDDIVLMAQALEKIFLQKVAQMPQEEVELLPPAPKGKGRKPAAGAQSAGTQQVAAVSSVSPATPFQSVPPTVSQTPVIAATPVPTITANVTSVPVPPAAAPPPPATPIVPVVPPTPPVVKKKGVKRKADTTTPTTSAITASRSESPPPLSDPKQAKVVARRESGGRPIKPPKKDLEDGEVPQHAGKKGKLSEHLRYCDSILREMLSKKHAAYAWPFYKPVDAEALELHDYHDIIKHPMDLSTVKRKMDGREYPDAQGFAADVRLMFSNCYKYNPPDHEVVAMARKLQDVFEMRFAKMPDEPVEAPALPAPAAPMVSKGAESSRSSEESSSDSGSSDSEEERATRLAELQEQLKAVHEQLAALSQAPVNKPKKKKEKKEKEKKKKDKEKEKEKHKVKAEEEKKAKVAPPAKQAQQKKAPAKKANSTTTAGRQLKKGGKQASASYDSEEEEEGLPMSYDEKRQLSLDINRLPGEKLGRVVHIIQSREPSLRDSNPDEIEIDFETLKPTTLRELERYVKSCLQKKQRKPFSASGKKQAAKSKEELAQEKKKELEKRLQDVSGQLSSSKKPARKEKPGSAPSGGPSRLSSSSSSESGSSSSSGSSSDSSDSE

Data set [10] is described as follows: Cytotoxicity against human WI-38 cells assessed as reduction in cell viability measured after 72 hrs by MTS assay. Format: toxicity, cell-based. Summed up: as §2
Data set [11] has as its system VCaP. Nature of the data set: Downregulation of PSA […] expression in human VCaP cells incubated for 24 hrs by qRT-PCR analysis. Conditions: dose 25-2500 nM. It counts as functional, cell-based. Summed up: (§4)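 VCaP cells grown to 50% confluence, then treated with compound or DMSO (Methods state 16 h, legend states 24 h). Total RNA isolated, cDNA made from 1 µg RNA, SYBR Green qPCR run in triplicate. Expression by ΔΔCt, normalised to GAPDH. Three independent experiments, SEM.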

Data set [12] relates to VCaP. Nature of the data set: Downregulation of TMPRSS2 gene levels in human VCaP cells incubated for 24 hrs by qRT-PCR analysis. The note with it: dose 25-2500 nM. It counts as functional, cell-based. Summed up:
as §4

Data set [13] has as its system VCaP. Put plainly: Downregulation of ERG gene levels in human VCaP cells incubated for 24 hrs by qRT-PCR analysis. Format: functional, cell-based. The note with it: dose 25-2500 nM. Summed up:
as §4

Data set [14] concerns VCaP. Put plainly: Downregulation of BRD3 mRNA levels in human VCaP cells at 25 to 2500 nM incubated for 24 hrs by qRT-PCR analysis. Format: functional, cell-based. Conditions: dose 25-2500 nM. Summed up: as §4
Data set [15] has as its system VCaP. Nature of the data set: Downregulation of BRD4 mRNA levels in human VCaP cells at 25 to 2500 nM incubated for 24 hrs by qRT-PCR analysis. It counts as functional, cell-based. Conditions: dose 25-2500 nM. Summed up:
as §4

For data set [16], the system named is VCaP. Put plainly: Downregulation of AR […] expression in human VCaP cells at 25 to 2500 nM incubated for 24 hrs by qRT-PCR analysis. Format: functional, cell-based. The note with it: dose 25-2500 nM. The essentials:
as §4

Data set [17] deals with VCaP. Put plainly: Downregulation of BRD2 mRNA levels in human VCaP cells at 25 to 2500 nM incubated for 24 hrs by qRT-PCR analysis. It counts as functional, cell-based. Conditions: dose 25-2500 nM. The essentials:
as §4

pEC50, pIC50: −log10 of the molar value. Active and inactive are the calls of the source. The calls are words filed in the database; no cut-off is given here.

On to `CC(=O)OC[C@]12CC[C@H]3[C@@H](C[C@H]4O[C@]45CC=CC(=O)[C@]35C)[C@]1(O)CC[C@@]2(O)[C@@](C)(O)[C@H]1C[C@]2(C)O[C@]2(C)C(=O)O1`, for which the pIC50 was 6.12 in data set [1], 5.71 in [3], 5.25 in [5] and 5.63 in data set [6]. Moreover, the pEC50 is 6.37 with PC-3, 5.83 with DU-145, 6.75 in data set [4] and 6.38 in the data set on LNCaP. Besides, in data set [2], the EC50 at 72 h is over 2 µM.

Regarding `CC(=O)OC[C@]12CC[C@H]3[C@@H](C[C@H]4O[C@]45CCCC(=O)[C@]35C)[C@]1(O)CC[C@@]2(O)[C@@](C)(O)[C@H]1CC(C)=C(C)C(=O)O1`, the pIC50 in [1] is 4.98; in [3], 7.22; in [5] it was 5.04; in [6] it was 6.63. The result in [7] and in data set [9] was inactive. Also, the figures for the pEC50 with VCaP [8] and with PC-3 were under 5.70 and 5.96, respectively.

`COc1cccc2c1C(=O)c1c(O)c3c(c(O)c1C2=O)C[C@@](O)(C(=O)CO)C[C@@H]3O[C@H]1C[C@H](N)[C@H](O)[C@H](C)O1` [DOXORUBICIN]: the pEC50 is 6.17 in the data set on VCaP [8]; 6.47 in the data set with PC-3; 7.40 in the data set with DU-145; 7.70 in [4]; 6.96 with LNCaP. Further, the EC50 at 72 h was 0.8 µM in data set [10] and 0.15 µM in data set [2].

On to `CC(=O)OC[C@]12CC[C@H]3[C@@H](C[C@H]4O[C@]45CC=CC(=O)[C@]35C)[C@]1(O)CC[C@@]2(O)[C@@](C)(O)[C@H]1C[C@H](C)[C@H](C)C(=O)O1`, for which the pIC50 in data set [1], in [3], in data set [5] and in data set [6] was under 4.70 each time. The pEC50 is 6.05 with PC-3, under 5.70 with DU-145, 5.95 in [4] and 5.98 in the data set on LNCaP. Besides, in data set [2], the EC50 at 72 h is over 2 µM.

Turning to `Cc1sc2c(c1C)C(c1ccc(Cl)cc1)=N[C@@H](CC(=O)OC(C)(C)C)c1nnc(C)n1-2`, the Activity entry in the data set with VCaP [11] is “Dose-Dependent Effect”. Also, the result in the data set with VCaP [12] and in the data set with VCaP [13] was Active. Besides, the pEC50 is 6.80 with VCaP [8]; under 5.70 in the data set with PC-3; under 5.70 with DU-145; 6.64 in data set [4]; 6.79 in the data set on LNCaP. In addition, the EC50 at 72 h in data set [2] is over 2 µM. Also, the result in the data set on VCaP [14], in the data set on VCaP [15], with VCaP [16] and in the data set on VCaP [17] was inactive.

As to `CC(=O)OC[C@]12CC[C@H]3[C@@H](C[C@H]4O[C@]45CC=CC(=O)[C@]35C)[C@]1(O)[C@@H](OC(C)=O)C[C@@]2(O)[C@@](C)(O)[C@H]1CC(C)=C(C)C(=O)O1`, the pIC50 in data set [1] was 5.22; in [3] it was 7.32; in data set [5], 4.83; in data set [6] it was 6.68. In addition, the pEC50 in the data set on PC-3 is 6.74; in the data set with LNCaP, 5.92. For the same compound, the EC50 at 72 h in data set [10] is over 5 µM.

In the case of `CC(=O)OC[C@]12CC[C@H]3[C@@H](C[C@@H]4O[C@@]45CC=CC(=O)[C@]35C)[C@]1(O)CC[C@@]2(O)[C@@](C)(O)[C@H]1CC(C)=C(C)C(=O)O1`, the pIC50 in [1] is 5.37; in [3] it was 7.51; in data set [5] it was 4.97; in data set [6], 7.05. Also, the pEC50 in the data set on PC-3 is 5.92; in the data set with LNCaP it was 6.49. Also, the EC50 at 72 h in [2] is over 12 µM.

For `CC(=O)OC[C@]12CC[C@H]3[C@@H](C[C@H]4O[C@]45CC=CC(=O)[C@]35C)[C@]1(O)CC[C@@]2(O)[C@@](C)(O)[C@H]1C[C@@H](C)[C@@H](C)C(=O)O1`, the pIC50 in data set [1], in data set [3], in [5] and in [6] was under 4.70 each time. Also, the pEC50 in the data set on PC-3 is 6.07; in the data set on DU-145, under 5.70; in [4], 5.83; in the data set on LNCaP, 5.97. In addition, the EC50 at 72 h in data set [2] was over 2 µM.

As usually defined, the pIC50 is the negative decadic logarithm of the IC50, by convention in mol/L. A higher pIC50 goes with a low IC50. By pEC50 is commonly meant the negative decadic logarithm of the EC50, by convention in mol/L. In general, EC50 refers to the concentration that produces a half-maximal response.
